According to ChEMBL document CHEMBL5523688, “Selective targeting of human TET1 by cyclic peptide inhibitors: Insights from biochemical profiling” (Bioorg Med Chem, 2024):
Calls of active or inactive are those of the source. No cut-off for these calls is given here.

Key:
[1] = target: T1, Methylcytosine dioxygenase TET3 (Homo sapiens, UniProt O43151); assay: (§1) Inhibition of recombinant human TET3 catalytic domain (E824 to I1795 residues) expressed in baculovirus infected Sf9 cells using 5-methylcytosine as substrate preincubated for 10 mins followed by substrate and DNA-cofactor addition measured after 10 mins by Alphascreen assay
[2] = target: T2, Methylcytosine dioxygenase TET1 (Homo sapiens, UniProt Q8NFU7); assay: (§2) Inhibition of N-terminal 3xFlag-tagged recombinant human TET1 catalytic domain (E1418 to V2136 residues) expressed in baculovirus infected Sf9 cells using 5-methylcytosine as substrate preincubated for 10 mins followed by substrate and DNA-cofactor addition measured after 30 mins by Alphascreen assay
T2 sequence (Q8NFU7 whole entry, the tested form may be a part): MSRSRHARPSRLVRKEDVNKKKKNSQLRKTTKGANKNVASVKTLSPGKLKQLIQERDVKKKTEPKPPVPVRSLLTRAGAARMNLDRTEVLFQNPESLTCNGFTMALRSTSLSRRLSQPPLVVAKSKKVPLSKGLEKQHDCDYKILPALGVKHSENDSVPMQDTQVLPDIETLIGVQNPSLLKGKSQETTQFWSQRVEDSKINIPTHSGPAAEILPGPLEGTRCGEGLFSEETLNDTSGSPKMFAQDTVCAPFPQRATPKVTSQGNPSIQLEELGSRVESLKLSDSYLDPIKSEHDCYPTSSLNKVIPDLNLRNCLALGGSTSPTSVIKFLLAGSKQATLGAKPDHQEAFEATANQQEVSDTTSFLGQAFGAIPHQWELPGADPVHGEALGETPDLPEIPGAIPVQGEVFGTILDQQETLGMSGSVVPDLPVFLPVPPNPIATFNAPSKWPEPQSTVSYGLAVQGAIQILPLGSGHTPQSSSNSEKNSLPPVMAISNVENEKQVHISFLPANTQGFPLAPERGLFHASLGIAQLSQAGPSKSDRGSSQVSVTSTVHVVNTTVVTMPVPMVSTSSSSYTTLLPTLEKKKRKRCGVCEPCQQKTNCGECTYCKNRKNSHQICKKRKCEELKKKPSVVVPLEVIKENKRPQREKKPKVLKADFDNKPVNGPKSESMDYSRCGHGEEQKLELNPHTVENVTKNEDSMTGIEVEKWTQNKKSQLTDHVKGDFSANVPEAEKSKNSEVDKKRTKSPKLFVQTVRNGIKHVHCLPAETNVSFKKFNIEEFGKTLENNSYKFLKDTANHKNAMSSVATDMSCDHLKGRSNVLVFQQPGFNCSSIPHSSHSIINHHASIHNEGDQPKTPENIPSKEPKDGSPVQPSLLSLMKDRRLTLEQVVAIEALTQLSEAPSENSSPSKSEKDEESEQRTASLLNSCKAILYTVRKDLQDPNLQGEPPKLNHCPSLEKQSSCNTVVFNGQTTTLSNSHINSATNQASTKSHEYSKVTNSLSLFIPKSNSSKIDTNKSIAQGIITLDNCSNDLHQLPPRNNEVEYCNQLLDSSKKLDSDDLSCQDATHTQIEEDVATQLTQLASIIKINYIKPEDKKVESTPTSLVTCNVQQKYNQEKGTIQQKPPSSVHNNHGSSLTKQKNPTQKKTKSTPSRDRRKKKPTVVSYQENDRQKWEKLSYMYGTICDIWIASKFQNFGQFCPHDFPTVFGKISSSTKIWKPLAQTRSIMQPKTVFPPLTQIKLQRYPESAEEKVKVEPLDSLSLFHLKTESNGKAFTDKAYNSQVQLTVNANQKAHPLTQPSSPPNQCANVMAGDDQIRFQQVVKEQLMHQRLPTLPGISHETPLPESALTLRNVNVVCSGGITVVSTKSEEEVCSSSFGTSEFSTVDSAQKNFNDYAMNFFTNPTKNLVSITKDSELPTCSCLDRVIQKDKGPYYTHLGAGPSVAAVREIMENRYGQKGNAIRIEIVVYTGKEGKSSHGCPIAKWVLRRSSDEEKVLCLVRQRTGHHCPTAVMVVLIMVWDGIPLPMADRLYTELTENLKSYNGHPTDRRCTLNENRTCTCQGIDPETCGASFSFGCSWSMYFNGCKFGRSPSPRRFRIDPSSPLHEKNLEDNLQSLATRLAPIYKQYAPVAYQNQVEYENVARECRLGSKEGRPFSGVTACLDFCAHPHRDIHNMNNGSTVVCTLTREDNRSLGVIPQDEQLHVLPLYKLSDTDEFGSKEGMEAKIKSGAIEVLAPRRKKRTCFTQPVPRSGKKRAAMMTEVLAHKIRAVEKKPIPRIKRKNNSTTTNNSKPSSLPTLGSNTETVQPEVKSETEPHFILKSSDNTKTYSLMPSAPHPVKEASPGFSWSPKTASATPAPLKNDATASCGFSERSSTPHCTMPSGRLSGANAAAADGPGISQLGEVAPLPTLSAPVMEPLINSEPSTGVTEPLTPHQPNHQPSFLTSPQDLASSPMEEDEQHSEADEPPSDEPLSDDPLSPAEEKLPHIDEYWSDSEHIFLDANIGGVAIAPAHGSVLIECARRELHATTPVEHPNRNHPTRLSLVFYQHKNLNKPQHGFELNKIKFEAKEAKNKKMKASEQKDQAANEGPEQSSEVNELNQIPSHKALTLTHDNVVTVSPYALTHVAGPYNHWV
Method in brief: (§3)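 TET1 catalytic domain (E1418–V2136, Sf9 baculovirus) at 2 nM was preincubated 10 min with inhibitor (1% DMSO) in HEPES 50 mM pH 7.3, 150 mM NaCl, 0.1% BSA, 0.01% Tween-20. Reaction was started with ascorbate 200 µM, Fe(II) 20 µM, 2OG 20 µM and 5mC ssDNA 10 nM, run 30 min, then EDTA-quenched. Anti-5hmC antibody with AlphaScreen beads, 45–60 min, luminescence read. Three independent replicates.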

[3] = Selectivity ratio of pIC50 for inhibition of N-terminal 3xFlag-tagged recombinant human TET1 catalytic domain (E1418 to V2136 residues) expressed in baculovirus infected Sf9 cells to pIC50 for inhibition of recombinant human TET3 catalytic domain (E824 to I1795 residues) expressed in baculovirus infected Sf9 cells
[4] = target: T3, Methylcytosine dioxygenase TET2 (Homo sapiens, UniProt Q6N021); assay: (§4) Inhibition of N-terminal His-tagged recombinant human TET2 catalytic domain LCIdel mutant (D1129 to G1936 residues with Y1481 to N1843 replaced by 3 x GGGGS linker) expressed in Escherichia coli BL21 (DE3) using 5-methylcytosine as substrate preincubated for 10 mins followed by substrate and DNA-cofactor addition measured after 10 mins by Alphascreen assay
[5] = target: T2, Methylcytosine dioxygenase TET1; assay: Inhibition of FLAG-tagged human TET1 catalytic domain (E1418 to V2136 residues) expressed in doxycycline induced human U2OS cells assessed as reduction in 5-hydroxymethylcytosine level at 30 to 100 uM incubated for 24 hrs by immunofluorescence assay; type: cell-based; settings: dose 30-100 µM
Method in brief: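 U2OS cells stably carrying dox-inducible FLAG-tagged TET1 catalytic domain were seeded at 5,000/well in DMEM with Tet-approved FBS (10%), penicillin/streptomycin and L-glutamine, then held 4 h at 37 °C. Induction used doxycycline 1 μg/mL alongside compound (1% DMSO final) for 24 h. Cells were fixed, permeabilised, blocked, immunostained (rabbit polyclonal oxidised-cytosine antibody 1:500, anti-FLAG 1:1000, 16 h) and DAPI-counterstained. Mean staining intensity of FLAG-TET1 cells was imaged.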

[6] = target: T1, Methylcytosine dioxygenase TET3; assay: as §1, with “as substrate assessed as change in pIC50 preincubated for” for “as substrate preincubated for”; settings: time 20.0 min
[7] = system: Methylcytosine dioxygenase TET2 (Homo sapiens), Q6N021 [UNDEFINED MUTATION]; settings: time 20.0 min
[8] = target: T2, Methylcytosine dioxygenase TET1; assay: as §2, with “as substrate assessed as change in pIC50 preincubated for” for “as substrate preincubated for”; settings: time 40.0 min; method in brief: as §3
[9] = target: T2, Methylcytosine dioxygenase TET1; assay: Inhibition of FLAG-tagged human TET1 catalytic domain (E1418 to V2136 residues) expressed in doxycycline induced human U2OS cells incubated for 24 hrs by immunofluorescence assay; type: cell-based
Method in brief: (§5)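 U2OS cells stably carrying dox-inducible FLAG-tagged TET1 catalytic domain (E1418–V2136), 5,000/well, seeded 4 h at 37 °C in DMEM with Tet-approved 10% FBS, pen/strep and L-glutamine. Doxycycline 1 µg/mL induction plus compound dosing (1% DMSO final) for 24 h. After fixation, cells were co-stained with anti-5hmC and anti-FLAG antibodies plus DAPI, then imaged. Read-out was mean 5hmC fluorescence in FLAG-positive cells.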

[10] = target: Methylcytosine dioxygenase TET1 (Mus musculus, UniProt Q3URK3); assay: Inhibition of recombinant mouse TET1 catalytic domain (E1367 to V2039 residues) expressed in baculovirus expression system using 5-methylcytosine as substrate preincubated for 10 mins followed by substrate and DNA-cofactor addition measured after 9 mins by Alphascreen assay
Method in brief: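 Murine Tet1 catalytic domain (E1367–V2039, High Five baculovirus) at 2 nM was preincubated 10 min with inhibitor (1% DMSO) in HEPES 50 mM pH 7.3, NaCl 150 mM, BSA 0.1%, Tween-20 0.01%. Ascorbate 200 µM, Fe(II) 20 µM, 2OG 20 µM and 5mC ssDNA 10 nM were added; reaction ran 9 min, then EDTA-quenched. AlphaScreen anti-5hmC detection by luminescence.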

[11] = target: T2, Methylcytosine dioxygenase TET1; assay: Inhibition of FLAG-tagged human TET1 catalytic domain (E1418 to V2136 residues) expressed in doxycycline induced human U2OS cells assessed as reduction in 5-hydroxymethylcytosine level at 50 to 100 uM incubated for 24 hrs by immunofluorescence assay; type: cell-based; settings: dose 50-100 µM; method in brief: as §5
[12] = organism: Homo sapiens; assay: Selectivity ratio of pIC50 for inhibition of N-terminal 3xFlag-tagged recombinant human TET1 catalytic domain (E1418 to V2136 residues) expressed in baculovirus infected Sf9 cells to pIC50 for inhibition of N-terminal His-tagged recombinant human TET2 catalytic domain LCIdel mutant (D1129 to G1936 residues with Y1481 to N1843 replaced by 3 x GGGGS linker) expressed in Escherichia coli BL21 (DE3)
[13] = target: T3, Methylcytosine dioxygenase TET2; assay: as §4, with “after 12” for “after 10”, “by SPE-MS analysis” for “by Alphascreen assay”

Question: With `CC[C@H](C)[C@@H]1NC(=O)[C@H](CC(C)C)NC(=O)[C@@H](Cc2ccc(O)cc2)NC(=O)CSC[C@@H](C(=O)NCC(=O)N[C@@H](CO)C(=O)NCC(=O)N[C@@H](CO)C(=O)N[C@@H](CC(=O)O)C(=O)N[C@@H](Cc2ccc(O)cc2)C(=O)N[C@@H](CCCCN)C(=O)N[C@@H](CC(=O)O)C(=O)N[C@@H](CC(=O)O)C(=O)N[C@@H](CC(=O)O)C(=O)N[C@@H](CC(=O)O)C(=O)N[C@@H](CCCCN)C(N)=O)NC(=O)[C@H](CO)NC(=O)[C@H](Cc2c[nH]cn2)NC(=O)[C@H](CCC(=O)O)NC(=O)[C@H](Cc2c[nH]c3ccccc23)NC(=O)[C@H](Cc2c[nH]c3ccccc23)NC(=O)[C@H]([C@@H](C)O)NC(=O)[C@H](Cc2ccc(O)cc2)NC(=O)[C@H](Cc2ccc(O)cc2)NC(=O)[C@H](C)NC(=O)[C@H](Cc2ccc(O)cc2)NC1=O` as the molecule, how does the IC50 ([1]; read-out: pIC50 (converted)) read?
Answer: 23400 nM

Question: What about the IC50 ([2]; read-out: pIC50 (converted)) of the same molecule?
Answer: 407 nM

Question: What about the Ratio pIC50 [3] of the same molecule?
Answer: 58

Question: And the pIC50 [4]?
Answer: 4.59

Question: With `N=C(N)NCCC[C@H](NC(=O)[C@H](CCCNC(=N)N)NC(=O)[C@H](CCCNC(=N)N)NC(=O)[C@H](CCCNC(=N)N)NC(=O)[C@H](CCCNC(=N)N)NC(=O)[C@H](CCCNC(=N)N)NC(=O)[C@H](CCCNC(=N)N)NC(=O)[C@@H](N)CCCNC(=N)N)C(=O)O` as the molecule, how does the IC50 ([1]; read-out: pIC50 (converted)) read?
Answer: > 100000 nM

Question: What about the IC50 ([2]; read-out: pIC50 (converted)) of the same molecule?
Answer: 251 nM

Question: What about the inhibition [5] of the same molecule?
Answer: Active

Question: What about the pIC50 [4] of the same molecule?
Answer: 6.45

Question: What does the source list for `CC(C)C[C@@H]1NC(=O)[C@@H](Cc2ccc(O)cc2)NC(=O)CSC[C@@H](C(N)=O)NC(=O)[C@H](CO)NC(=O)[C@H](Cc2c[nH]cn2)NC(=O)[C@H](CCC(=O)O)NC(=O)[C@H](Cc2c[nH]c3ccccc23)NC(=O)[C@H](Cc2c[nH]c3ccccc23)NC(=O)[C@H]([C@@H](C)O)NC(=O)[C@H](Cc2ccc(O)cc2)NC(=O)[C@H](Cc2ccc(O)cc2)NC(=O)[C@H](C)NC(=O)[C@H](Cc2ccc(O)cc2)NC(=O)[C@H](C)NC1=O`?
Answer: IC50 ([1]; read-out: pIC50 (converted)): 13800 nM; deltapIC50 [6]: -0.42; IC50 ([2]; read-out: pIC50 (converted)): 1230 nM; deltapIC50 [7]: -0.29; pIC50 [4]: 4.41; deltapIC50 [8]: -0.57

Question: With `O=C(O)c1ccc(O)c2ncccc12` as the molecule, how does the IC50 [9] read?
Answer: 22000 nM

Question: What about the IC50 ([2]; read-out: pIC50 (converted)) of the same molecule?
Answer: 562 nM

Question: And the deltapIC50 [7]?
Answer: 0.07

Question: And the IC50 [10]?
Answer: 427 nM

Question: What does the source list for `CC[C@H](C)[C@@H]1NC(=O)[C@H](CC(C)C)NC(=O)[C@@H](Cc2ccc(O)cc2)NC(=O)CSC[C@H](C(=O)N[C@@H](Cc2ccc(O)cc2)C(=O)NCC(=O)N[C@@H](CCCNC(=N)N)C(=O)N[C@@H](CCCCN)C(=O)N[C@@H](CCCCN)C(=O)N[C@@H](CCCNC(=N)N)C(=O)N[C@@H](CCCNC(=N)N)C(=O)N[C@@H](CCC(N)=O)C(=O)N[C@@H](CCCNC(=N)N)C(=O)N[C@@H](CCCNC(=N)N)C(N)=O)NC(=O)[C@H](CO)NC(=O)[C@H](Cc2c[nH]cn2)NC(=O)[C@H](CCC(=O)O)NC(=O)[C@H](Cc2c[nH]c3ccccc23)NC(=O)[C@H](Cc2c[nH]c3ccccc23)NC(=O)[C@H]([C@@H](C)O)NC(=O)[C@H](Cc2ccc(O)cc2)NC(=O)[C@H](Cc2ccc(O)cc2)NC(=O)[C@H](C)NC(=O)[C@H](Cc2ccc(O)cc2)NC1=O`?
Answer: IC50 ([1]; read-out: IC50): > 100000 nM; IC50 ([1]; read-out: pIC50 (converted)): 182 nM; IC50 ([2]; read-out: IC50): 250 nM; IC50 ([2]; read-out: pIC50 (converted)): 18.2 nM; inhibition [11]: Active; pIC50 [4]: 6.91

Question: For `N=C(N)NCCC[C@H](NC(=O)[C@H](CCCNC(=N)N)NC(=O)[C@H](CCCNC(=N)N)NC(=O)[C@H](CCC(N)=O)NC(=O)[C@H](CCCNC(=N)N)NC(=O)[C@H](CCCNC(=N)N)NC(=O)[C@H](CCCCN)NC(=O)[C@H](CCCCN)NC(=O)[C@H](CCCNC(=N)N)NC(=O)CNC(=O)[C@@H](N)Cc1ccc(O)cc1)C(=O)O`, which IC50 ([1]; read-out: pIC50 (converted)) is on record?
Answer: > 100000 nM

Question: What about the IC50 ([2]; read-out: pIC50 (converted)) of the same molecule?
Answer: 1150 nM

Question: And the inhibition [5]?
Answer: Active

Question: And the pIC50 [4]?
Answer: 5.39

Question: Which IC50 ([1]; read-out: pIC50 (converted)) does the source give for `CC[C@H](C)[C@@H]1NC(=O)[C@H](C)NC(=O)[C@@H](Cc2ccc(O)cc2)NC(=O)CSC[C@@H](C(N)=O)NC(=O)[C@H](CO)NC(=O)[C@H](Cc2c[nH]cn2)NC(=O)[C@H](CCC(=O)O)NC(=O)[C@H](Cc2c[nH]c3ccccc23)NC(=O)[C@H](Cc2c[nH]c3ccccc23)NC(=O)[C@H]([C@@H](C)O)NC(=O)[C@H](Cc2ccc(O)cc2)NC(=O)[C@H](Cc2ccc(O)cc2)NC(=O)[C@H](C)NC(=O)[C@H](Cc2ccc(O)cc2)NC1=O` here?
Answer: 11000 nM

Question: And the deltapIC50 [6]?
Answer: -0.32

Question: What about the IC50 ([2]; read-out: pIC50 (converted)) of the same molecule?
Answer: 3090 nM

Question: And the deltapIC50 [7]?
Answer: -0.31

Question: And the pIC50 [4]?
Answer: 4.38

Question: What about the deltapIC50 [8] of the same molecule?
Answer: -0.97

Question: For `CC[C@H](C)[C@@H]1NC(=O)[C@H](CC(C)C)NC(=O)[C@H](Cc2c[nH]c3ccccc23)NC(=O)[C@H](Cc2c[nH]c3ccccc23)NC(=O)[C@H]([C@@H](C)O)NC(=O)[C@H](Cc2ccc(O)cc2)NC(=O)[C@H](CC(C)C)NC(=O)[C@H](C)NC(=O)[C@H](Cc2ccc(O)cc2)NC(=O)[C@H](CCC(=O)O)NC(=O)[C@H](CCCNC(=N)N)NC(=O)[C@@H](Cc2ccc(O)cc2)NC(=O)CSC[C@@H](C(N)=O)NC(=O)[C@H](CCC(N)=O)NC1=O`, which IC50 ([1]; read-out: pIC50 (converted)) is on record?
Answer: 49000 nM

Question: What about the Ratio pIC50 [12] of the same molecule?
Answer: 12

Question: What about the IC50 ([2]; read-out: pIC50 (converted)) of the same molecule?
Answer: 204 nM

Question: And the pIC50 [13]?
Answer: 5.6

Question: And the deltapIC50 [7]?
Answer: 1.22

Question: And the pIC50 [4]?
Answer: 4.38

Question: And the IC50 [10]?
Answer: 45700 nM
